# Article PMC10835759 (RSC Advances, 2024)
# Columns and labels:
# [1] = target: rat intestinal sucrase (Rattus norvegicus, UniProt P23739); assay: Inhibitory effects on rat intestinal α-glucosidases: sucrase; type: biochemical; conditions: for IC50: IC50 Sucrase, rat small intestinal brush border membrane vesicles, sucrose 74 mM, pH 6.0, 37 °C, 30 min; for inhibition (%) Sucrase: at 100 μg mL^−1 (26a: 297 μM, 26b: 271 μM, 26c and 27c: 341 μM, 28a: 326 μM, 28b: 296 μM, 28c: 380 μM)
# [2] = target: rat intestinal isomaltase (Rattus norvegicus, UniProt P23739); assay: Inhibitory effects on rat intestinal α-glucosidases: isomaltase; type: biochemical; conditions: at 100 μg mL^−1 (26a: 297 μM, 26b: 271 μM, 26c and 27c: 341 μM, 28a: 326 μM, 28b: 296 μM, 28c: 380 μM)
# [3] = system: rat α-glucosidase; assay: Glycosidase inhibitory activity, enzymes from rat small intestines; type: biochemical; conditions: rat small intestinal enzymes, at 100 μg mL^−1
# Summary of the method: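 Enzyme source: brush border membrane vesicles prepared from rat small intestine and suspended in 0.1 M maleate buffer, pH 6.0. Test compound in DMSO, diluted in maleate buffer to 10% DMSO (2.5% final). Substrate solutions in maleate buffer: maltose 74 mM, sucrose 74 mM, 7.4 mM for isomaltase. Mixture incubated at 37 °C for 30 min and stopped by boiling for 2 min. Glucose measured by the glucose-oxidase method.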
# [4] = target: yeast glucosidase; conditions: read-out: Ki, inhibitory activity against yeast glucosidase; cited from earlier work
# Chain of rat intestinal sucrase (P23739 whole entry): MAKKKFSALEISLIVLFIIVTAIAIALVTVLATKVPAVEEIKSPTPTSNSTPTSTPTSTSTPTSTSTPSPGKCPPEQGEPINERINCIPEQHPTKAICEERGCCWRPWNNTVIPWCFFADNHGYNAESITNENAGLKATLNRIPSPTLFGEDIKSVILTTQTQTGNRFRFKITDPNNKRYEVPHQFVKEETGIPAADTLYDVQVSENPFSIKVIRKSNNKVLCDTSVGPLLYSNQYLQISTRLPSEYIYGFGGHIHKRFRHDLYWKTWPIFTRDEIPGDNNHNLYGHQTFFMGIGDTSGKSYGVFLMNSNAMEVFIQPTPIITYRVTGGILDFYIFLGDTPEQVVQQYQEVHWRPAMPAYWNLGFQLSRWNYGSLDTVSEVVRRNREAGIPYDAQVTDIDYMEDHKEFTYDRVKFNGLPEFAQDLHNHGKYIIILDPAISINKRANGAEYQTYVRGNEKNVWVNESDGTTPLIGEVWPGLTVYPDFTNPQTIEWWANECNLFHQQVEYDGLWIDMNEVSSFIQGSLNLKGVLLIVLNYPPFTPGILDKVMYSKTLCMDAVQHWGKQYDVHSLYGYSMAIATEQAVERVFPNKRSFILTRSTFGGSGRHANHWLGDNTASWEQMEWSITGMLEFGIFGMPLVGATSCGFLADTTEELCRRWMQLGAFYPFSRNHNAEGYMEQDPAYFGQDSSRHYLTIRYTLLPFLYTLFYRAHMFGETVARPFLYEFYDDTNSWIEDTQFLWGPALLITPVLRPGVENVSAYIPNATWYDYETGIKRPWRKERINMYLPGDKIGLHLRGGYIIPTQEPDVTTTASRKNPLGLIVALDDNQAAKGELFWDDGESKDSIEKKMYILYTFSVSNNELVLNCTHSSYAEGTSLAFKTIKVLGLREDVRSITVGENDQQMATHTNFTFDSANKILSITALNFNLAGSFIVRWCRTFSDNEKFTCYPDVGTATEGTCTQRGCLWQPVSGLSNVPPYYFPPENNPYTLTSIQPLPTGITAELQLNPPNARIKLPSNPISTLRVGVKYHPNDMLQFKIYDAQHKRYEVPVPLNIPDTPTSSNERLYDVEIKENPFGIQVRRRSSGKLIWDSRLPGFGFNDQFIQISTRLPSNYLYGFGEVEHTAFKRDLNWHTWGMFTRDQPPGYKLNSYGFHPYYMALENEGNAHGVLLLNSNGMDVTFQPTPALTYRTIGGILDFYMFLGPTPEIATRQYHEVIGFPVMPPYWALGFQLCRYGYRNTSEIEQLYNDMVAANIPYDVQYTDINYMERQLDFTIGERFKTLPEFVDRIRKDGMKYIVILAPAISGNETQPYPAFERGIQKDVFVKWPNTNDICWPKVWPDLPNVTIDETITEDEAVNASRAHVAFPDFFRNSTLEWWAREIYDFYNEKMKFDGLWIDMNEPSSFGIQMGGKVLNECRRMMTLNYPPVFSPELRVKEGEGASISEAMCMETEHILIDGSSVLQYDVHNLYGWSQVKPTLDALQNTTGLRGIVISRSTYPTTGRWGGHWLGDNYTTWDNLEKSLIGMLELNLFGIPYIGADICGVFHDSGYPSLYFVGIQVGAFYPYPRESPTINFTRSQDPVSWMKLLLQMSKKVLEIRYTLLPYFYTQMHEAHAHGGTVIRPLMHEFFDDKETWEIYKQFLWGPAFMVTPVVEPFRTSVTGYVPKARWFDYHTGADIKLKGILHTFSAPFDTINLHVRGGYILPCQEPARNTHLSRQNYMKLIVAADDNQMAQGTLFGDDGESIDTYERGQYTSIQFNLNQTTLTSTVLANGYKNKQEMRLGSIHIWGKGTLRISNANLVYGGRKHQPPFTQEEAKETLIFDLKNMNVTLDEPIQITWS
# Chain of rat intestinal isomaltase (P23739 whole entry): as above
IC50 [1] [µM],inhibition (%) Sucrase [1] [%],inhibition (%) Isomaltase [2] [%],"inhibitory activity against maltase, sucrase and isomaltase (in words) [3]",Compound,Ki [4] [µM]
> 341,3.2,5.9,hardly inhibited,"OCC[S+](C[C@@H](O)[C@@H](O)CO)C(CO)CO.[Cl-] (single isomer, unassigned) [Compound 26c]",–
> 341,4.4,−2.3,negligible,"OCC[S+](C[C@@H](O)CO)C[C@@H](O)[C@@H](O)CO.[Cl-] (stereo partly drawn) [Compound 27c, [(S)-2,3-Dihydroxypropyl] (2-hydroxyethyl) ((2S,3S)-2,3,4-trihydroxybutyl) sulfonium chloride]",–
1.4,–,–,effectively inhibited,"[O-][C@@H](CO)[C@H](O)C[S@+]1C[C@@H](O)[C@H](O)[C@H]1CO [Neosalacinol (4), neosalacinol, reference compound]",–
–,–,–,effectively inhibited,"O=S(=O)([O-])O[C@@H](CO)[C@H](O)C[S@+]1C[C@@H](O)[C@H](O)[C@H]1CO [Salacinol (1), salacinol, reference compound]",14

Compound,IC50 [1] [µM],inhibition (%) Sucrase [1] [%],inhibition (%) Isomaltase [2] [%],"inhibitory activity against maltase, sucrase and isomaltase (in words) [3]",Ki [4] [µM]
"OCC[S+](CCO)C[C@@H](O)[C@@H](O)CO.[Cl-] [Compound 28c, Di(2-hydroxyethyl) [(2S,3S)-2,3,4-trihydroxybutyl] sulfonium chloride]",> 380,2.6,−0.9,lost considerable activity,–
